FXIIa inh mix = human factor XIIa inhibitors, primary screen, biochemical, pooled compound mixtures, fluorogenic substrate. inhibition, % at 5 µM. actives 0.2% (n = 62,000). AID 684, 2007. purified FXIIa;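 also: 0% = enzyme without compound and 100% = no enzyme blank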
FXIa mix inh = FXIa protease inhibitors in compound pools, primary screen, biochemical, 10-compound mixtures | inhibition, % at 5 µM | purified FXIa, fluorogenic substrate, pooled mixtures | AID 680, 2007 | actives 0.19% (n = 62,000);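 also: each value is inhibition by a whole ten-compound pool holding the compound; 0% = enzyme with no mixture and 100% = wells lacking enzyme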
CatG inh = human cathepsin G inhibitors, primary screen, biochemical, pooled compound mixtures, AMC fluorescence. purified enzyme, AMC-tetrapeptide fluorescence. inhibition, % at 5 µM (by protocol). actives 0.2% (n = 62,000). AID 581, 2007;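 active = inhibition above 20% in each of the two mixture wells holding the compound; inactive = inhibition of 20% or less in either well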;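 also: 0% = enzyme control without mixture and 100% = blank lacking enzyme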
AP complement = alternative complement pathway inhibitors, primary screen, biochemical, ELISA, human serum, orthogonally pooled compounds. actives 0.08% (n = 62,000). LPS-coated ELISA, C3 deposition; tested in compound mixtures. inhibition, % at 5 µM;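 active = inhibition above 30% in each of the two pooled mixtures holding the compound, so the lower value exceeds 30%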;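 also: 0% = serum in Mg-EGTA without compound and 100% = EDTA serum blank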
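Test system: human serum complement alternative pathway, C3 deposition onto LPS / Medium: Mg2+-EGTA GVB++ buffer containing human serum at 1:15 dilution / Probe or stimulus: Plate-bound LPS / Times: 1 h at 37 °C / Signal: ELISA with HRP anti-human C3 antibody, TMB substrate, absorbance 450 nm / Measure: percent inhibition / Repeats: two pool placements per compound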
WNV NS2B-NS3 inh = inhibitors of WNV NS2B-NS3 protease, primary screen, biochemical, fluorogenic substrate | Genome polyprotein (West Nile virus), P06935 | fluorogenic substrate Ex360/Em465; hits give low values | z-score (test concentration not listed) | actives 0.18% (n = 65,000); in the data active = z-score below about -3
Target sequence (P06935 1371-1501 limits assumed): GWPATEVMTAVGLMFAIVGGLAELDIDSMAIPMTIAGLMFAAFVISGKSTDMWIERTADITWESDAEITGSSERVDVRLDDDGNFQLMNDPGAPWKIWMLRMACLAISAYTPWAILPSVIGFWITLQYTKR
Target sequence (P06935 1502-1679 limits assumed): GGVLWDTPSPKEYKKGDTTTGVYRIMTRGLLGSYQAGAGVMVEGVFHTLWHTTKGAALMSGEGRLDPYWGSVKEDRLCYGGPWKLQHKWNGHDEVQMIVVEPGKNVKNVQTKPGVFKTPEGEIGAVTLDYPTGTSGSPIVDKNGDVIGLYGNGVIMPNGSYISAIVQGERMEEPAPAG
C1s inh = complement C1s protease inhibitors, primary screen, biochemical, 10-compound mixtures; Complement C1s subcomponent (Homo sapiens), P09871; purified C1s, fluorogenic AMC substrate, pooled mixtures; mean inhibition % of two 10-compound mixtures (hits give high values), % at 5 µM (by protocol); actives 0.16% (n = 62,000);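 active = inhibition above 20% in each of the two 10-compound mixture wells holding the compound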;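 also: 0% = enzyme wells lacking compound mixture and 100% = no-enzyme blank wells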
The depositor's hits bear a star; · = no result shown. The list is not random: actives were taken first. Their share in the collection is about 0.85%. Rule as the data show it, unless noted: active = inhibition above about 20% (passing the limit was not always enough); inactive = the rest.

SMILES	FXIIa inh mix	FXIa mix inh	CatG inh	AP complement	WNV NS2B-NS3 inh	C1s inh
N=c1oc2ccccc2cc1-c1nc2ccccc2c(=O)[nH]1	35*	4	-4	27	-0.75	-12
CS(=O)(=O)N(CC(=O)N1CCCCC1)C1CCCCC1	-17	0	0	6	1.1	2
Cc1cc2ccccc2c(=O)n1CC(=O)N(C)c1ccc(F)cc1	6	-1	1	8	-0.33	-2
CCCc1cc(C(=O)NC2CCCC2)no1	7	4	-4	40*	-0.02	-4
CCOC(=O)c1c(NC(=O)CNCCO)sc(C)c1C	-4	6	13	14	-1.1	14
O=C(c1ccco1)N1CCN(S(=O)(=O)c2ccc(S(=O)(=O)NC3CCCCC3)cc2)CC1	9	2	9	10	0.42	71*
COc1ccccc1-c1cc(C(=O)NC(C)C)no1	5	7	13	17	0.45	7
COc1cccc(-c2cc(C(=O)NCc3ccc(Cl)cc3)no2)c1	-21	19	47	18	0.22	-34
CC(=O)Nc1ccc(NC(=O)CN(C)CCC#N)cc1	6	2	10	6	-0.96	14
COc1cccc(NC(=O)CCP(C)(=O)O)c1	-14	6	11	14	0.13	63*
CCC(C)(C)n1nnnc1C(c1ccc(OC)c(OC)c1)N1CCN(c2ccc(OC)cc2)CC1 (stereo not given)	4	1	-7	-13	1.1	-12
Cc1cc(NC(=O)c2noc3c2CCc2ccccc2-3)no1	10	42*	95*	11	1.2	-13
O=C(COC(=O)c1ccccc1)NCc1ccco1	35*	6	-1	3	-0.14	35
O=C(NCCCn1ccnc1)c1noc2c1CCCC2	-15	4	8	9	-1.5	0
CCn1cc(C2=NOC(C(=O)Nc3c(C)nn(Cc4ccc(F)cc4)c3C)C2)c(C)n1 (stereo not given)	3	22*	13	3	-0.11	17
Cc1ccc(C(=O)CC2(O)C(=O)N(CN3CCOCC3)c3ccccc32)cc1 (stereo not given)	73*	9	9	16	-0.33	10
CCCCCCn1c(N2CCC(C(N)=O)CC2)nc2c1c(=O)n(C)c(=O)n2C	5	6	3	10	-0.94	2
CN1C(=O)N(CN2CCCCC2)C2C1N(C)C(=O)N2CN1CCCCC1 (stereo not given)	5	5	0	9	-12*	-3
CCCCn1c(=O)n(C)c(=O)c2c(C(F)(F)F)cc(-c3ccncc3)nc21	44*	6	8	3	0.23	38
O=C1CC(N2CCN(c3ccc(Cl)c(Cl)c3)CC2)C(=O)N1 (stereo not given)	53*	6	6	10	0.72	7
CC12CCC(C(=O)NCc3ccccc3)(OC1=O)C2(C)C (stereo not given)	-3	6	-2	13	-0.67	-31
CC(=O)Nc1nc2ccccc2n1CCOc1ccccc1Cl	-14	10	0	1	-5.6*	-4
CC(C)NC(=O)c1cccc(Cn2cc(Cl)cn2)c1	2	7	8	-10	-3.6*	0
Cc1ccc(CS(=O)(=O)CCC(=O)NCCCN2CCCC2=O)cc1	22*	7	-1	15	-1.5	-28
COCC(C)NCc1ccccc1C (stereo not given)	-17	9	8	9	-0.27	15
CCOc1ccccc1-c1nc(SCC(=O)O)n[nH]1	1	-1	-4	-13	1.7	-16
Cc1cccc(-n2nnc(C(=O)Nc3ccc(F)cc3)c2N)c1	5	10	51*	23	-0.85	25
COc1ccc(C(NC(=O)CNC(C)=O)C(=O)Nc2ccc3c(c2)OCCO3)cc1 (stereo not given)	7	2	8	16	-0.67	5
CCOC(=O)C1C(=O)NC(SCC(N)=O)=C(C#N)C1c1ccccc1OCC (stereo not given)	13	5	-3	-6	-0.65	17
